# From ChEMBL document CHEMBL4152376, “Optimization of 8-Hydroxyquinolines as Inhibitors of Catechol O-Methyltransferase” (J Med Chem, 2018)
# pIC50: −log10 of the molar value.
# Experiments:
# [1] = Clearance in rat hepatocytes assessed as per million cells; type: ADME, cell-based, Hepatocyte; details: read-out: CLH
# [2] = Fraction unbound in rat plasma by equilibrium dialysis; type: ADME, cell-free
# In short: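 Percent free drug in mouse or rat plasma, measured by equilibrium dialysis.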
# [3] = Plasma concentration C57BL/6J mouse at 10 mg/kg, ip measured at 1 hr post dose; type: ADME, organism-based
# In short: (§1)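 Male C57BL/6J mice (8 weeks), single ip injection of 10 mg/kg suspended in 0.1% Tween80/0.1% antifoam/1% methylcellulose at 10 mL/kg. Two mice per timepoint; at 1 h, plasma separated at 4 °C and brain homogenized in 4 volumes PBS pH 7.4. Total brain and plasma levels measured.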
# Rattus norvegicus [4] = test: In vivo inhibition of COMT in Sprague-Dawley rat assessed as DOPAC levels in CSF at 10 mg/kg, po measured at 4 hrs post dose by LC-MS analysis relative to control; type: functional
# In short: (§2)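 Male Sprague Dawley rats (176–200 g on arrival) dosed orally at 10 mg/kg in Tween80/antifoam/methylcellulose suspension, 10 mL/kg, vehicle group as control (n=5–10). At 4 h under isoflurane, CSF drawn from cisterna magna. HVA and DOPAC quantified by LC-MS against standards in 0.01 M perchloric acid/aCSF with d5 internal standards. Reported as % of vehicle.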
# [5] = molecular target: T1, Catechol O-methyltransferase (Rattus norvegicus, UniProt P22734); test: Inhibition of c-terminal hexa-His tagged rat S-COMT expressed in HEK293-6E cell membrane homogenate using 7,8-dihydroxy-4-methylcoumarin as substrate after 1 hr in presence of SAM by MTase glo methyltransferase assay
# T1 sequence (P22734 whole entry): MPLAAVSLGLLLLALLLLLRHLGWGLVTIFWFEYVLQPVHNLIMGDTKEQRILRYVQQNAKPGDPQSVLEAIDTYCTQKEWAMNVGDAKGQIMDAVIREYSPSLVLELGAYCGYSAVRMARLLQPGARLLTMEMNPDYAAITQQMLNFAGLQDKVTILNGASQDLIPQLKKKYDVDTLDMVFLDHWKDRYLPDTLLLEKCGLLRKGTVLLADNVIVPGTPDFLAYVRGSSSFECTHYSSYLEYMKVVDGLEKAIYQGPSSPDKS
# In short: (§3)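 His6-tagged S-COMT (human or rat), expressed in 293-6E cells and purified by Ni-NTA and size exclusion, 1 ng per well. 20 µM SAM and 10 µM 7,8-dihydroxy-4-methylcoumarin in pH 6.9 Tris/MgCl2/DTT buffer, 1.5% DMSO. 1 h at 37 °C, then MTase-Glo luminescence read against a SAH standard curve. […] 4-parameter IC50; triplicate wells, three runs.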
# [6] = molecular target: T1, Catechol O-methyltransferase; test: Inhibition of c-terminal hexa-His tagged rat MB-COMT expressed in HEK293 cell membrane homogenate using norepinephrine as substrate after 1 hr in presence of SAM by MTase glo methyltransferase assay
# In short: (§4)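 Membrane homogenate of HEK293 cells expressing C-terminal His6 MB-COMT (human about 7 ng, rat about 4 ng per well, protein by Bradford […]). 20 µM SAM and 7 µM norepinephrine in 50 mM Tris, 5–10 mM MgCl2, 2.5 mM DTT, pH 6.9, final DMSO 1.5%. 1 h at 37 °C, then MTase-Glo luminescence. […] 4-parameter IC50 fit; triplicate points, three experiments.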
# [7] = Ratio of drug level in CSF of Sprague-Dawley rat to unbound plasma concentration in Sprague-Dawley rat at 10 mg/kg, po after 4 hrs by ES-UPLC analysis; type: ADME, organism-based; details: in vivo
# In short: (§5)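 Sprague Dawley rats given 10 mg/kg po; CSF, plasma and brain collected at 4 h. Drug measured in CSF; free plasma and brain levels computed from total levels using plasma protein and brain tissue binding fractions. Free CSF derived from CSF binding by equilibrium dialysis with pooled rat CSF. Ratios taken from these values.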
# [8] = Drug level in CSF of Sprague-Dawley rat at 10 mg/kg, po after 4 hrs by ES-UPLC analysis; type: ADME, organism-based, Cerebrospinal fluid; details: read-out: Drug uptake; in short: as §5
# Rattus norvegicus [9] = test: In vivo inhibition of COMT in Sprague-Dawley rat assessed as HVA levels in CSF at 10 mg/kg, po measured at 4 hrs post dose by LC-MS analysis relative to control; type: functional; set-up: scale not given: the % may be the effect or the level left; in short: as §2
# Rattus norvegicus [10] = test: Oral bioavailability in rat at 3/10 mg/kg; type: ADME, organism-based; details: in vivo
# In short: (§6)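 Rat pharmacokinetics after a 1 mpk iv dose (n=3) and a 3 or 10 mpk oral dose (n=3).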
# [11] = Half life in rat at 1 mg/kg, iv or 3/10 mg/kg, po; type: ADME, organism-based; details: in vivo; in short: as §6
# [12] = Unbound plasma concentration in Sprague-Dawley rat 10 mg/kg, po after 4 hrs by ES-UPLC analysis; type: ADME, organism-based; details: in vivo; in short: as §5
# [13] = Unbound drug level in brain of Sprague-Dawley rat at 10 mg/kg, po after 4 hrs by ES-UPLC analysis; type: ADME, organism-based; details: in vivo; in short: as §5
# [14] = Drug uptake in brain of C57BL/6J mouse at 10 mg/kg, ip measured at 1 hr post dose; type: ADME, organism-based; details: for concentration at 1 h: C57BL/6J, brain, read-out: Drug uptake; for Drug uptake: in vivo, 1 h, BLD = below limit of detection; in short: as §1
# Rattus norvegicus [15] = test: Volume of distribution at steady state in rat at 1 mg/kg, iv or 3/10 mg/kg, po; type: ADME, organism-based; details: in vivo; in short: as §6
# [16] = Ratio of drug level in CSF of Sprague-Dawley rat to unbound brain concentration in Sprague-Dawley rat at 10 mg/kg, po after 4 hrs by ES-UPLC analysis; type: ADME, organism-based; details: in vivo; in short: as §5
# [17] = molecular target: T2, Catechol O-methyltransferase (Homo sapiens, UniProt P21964); test: Inhibition of c-terminal hexa-His tagged human MB-COMT expressed in HEK293 cell membrane homogenate using norepinephrine as substrate after 1 hr in presence of SAM by MTase glo methyltransferase assay; in short: as §4
# T2 sequence (P21964 whole entry): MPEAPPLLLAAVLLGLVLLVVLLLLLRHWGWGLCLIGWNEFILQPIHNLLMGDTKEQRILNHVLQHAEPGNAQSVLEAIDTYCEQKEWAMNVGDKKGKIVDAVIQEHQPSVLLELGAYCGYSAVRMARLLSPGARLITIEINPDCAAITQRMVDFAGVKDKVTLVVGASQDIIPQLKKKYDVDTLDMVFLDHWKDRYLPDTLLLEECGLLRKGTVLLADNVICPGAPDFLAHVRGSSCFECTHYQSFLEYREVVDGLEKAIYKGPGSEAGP
# [18] = molecular target: T2, Catechol O-methyltransferase; test: Inhibition of c-terminal hexa-His tagged human S-COMT expressed in HEK293-6E cell membrane homogenate using 7,8-dihydroxy-4-methylcoumarin as substrate after 1 hr in presence of SAM by MTase glo methyltransferase assay; in short: as §3
# [19] = Efflux ratio of permeability in MDCK cells; type: ADME, cell-based, Canis lupus familiaris; details: dog
# In short: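 Efflux ratio taken as […] transport across P-glycoprotein-expressing MDCK cells.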
# [20] = molecular target: T2, Catechol O-methyltransferase; test: Inhibition of c-terminal hexa-His tagged human MB-COMT (unknown origin)
Structure (SMILES),hepatocyte CLint [1],concentration at 1 h [3],concentration at 1 h [14],pIC50 [17],pIC50 [18],further results
O=S(=O)(c1cc(Cl)c(O)c2ncccc12)C1CCCC1,18 µL/min/1e6 cells,14700 ng/mL,2790 ng/g,7.70,5.10,Fu [2]: 0.5; CSF DOPAC level (% of vehicle) (Rattus norvegicus [4]): 213%; pIC50 [5]: < 5.00; pIC50 [6]: > 9.00; Ratio [7]: 11; concentration at 4 h [8]: 358 nM; Activity (Rattus norvegicus [9]): 97%; F (Rattus norvegicus [10]): 37%; half-life [11]: 11 h; Cp(f) [12]: 32 nM; Drug uptake(free) [13]: 5.6 nM; Vdss (Rattus norvegicus [15]): 0.3 L/kg; Ratio [16]: 64
O=S(=O)(c1ccc(C(F)(F)F)cc1)c1cc(F)c(O)c2ncccc12,12 µL/min/1e6 cells,2540 ng/mL,1090 ng/g,7.10,5.20,Fu [2]: 0.6; F (Rattus norvegicus [10]): 66%; half-life [11]: 3.5 h; Vdss (Rattus norvegicus [15]): 3.8 L/kg; efflux ratio [19]: 1.1
COc1ccc(S(=O)(=O)N2CCCC2)c2cccnc12,–,–,–,< 5.00,–,–
O=S(=O)(c1ccc(C(F)(F)F)cc1)c1ccc(O)c2ncccc12,46 µL/min/1e6 cells,3540 ng/mL,–,7.20,5.90,Drug uptake [14]: Bld
O=S(=O)(c1ccc(O)c2ncccc12)N1CCC(c2ccc(F)cc2)C1 (stereo not drawn),255 µL/min/1e6 cells,–,–,8.50,–,–
O=C(c1ccc(O)c2ncccc12)N1CCCC1,–,–,–,< 5.00,–,–
O=S(=O)(c1cc(Cl)c(O)c2ncccc12)N1CCCC1,14 µL/min/1e6 cells,16200 ng/mL,1150 ng/g,8.00,5.50,Fu [2]: 0.5; F (Rattus norvegicus [10]): 33%; half-life [11]: 8.6 h; Vdss (Rattus norvegicus [15]): 0.8 L/kg; efflux ratio [19]: 0.4
Cc1cc(S(=O)(=O)N2CCCC2)c2cccnc2c1O,103 µL/min/1e6 cells,576 ng/mL,55 ng/g,7.70,5.50,–
O=S(=O)(c1cc(C(F)(F)F)c(O)c2ncccc12)C1CCCC1,–,–,–,< 5.00,< 5.00,–
O=S(=O)(c1ccc(O)c2ncccc12)N1CCCC1,177 µL/min/1e6 cells,68 ng/mL,10.5 ng/g,8.10,5.70,–
Cc1ccc(S(=O)(=O)c2cc(C(F)(F)F)c(O)c3ncccc23)cc1,–,–,–,< 5.00,< 5.00,–
Cc1ccc(S(=O)(=O)c2cc(O)c3ncccc3c2)cc1,–,–,–,–,–,pIC50 [20]: 5.80
Cc1ccc(S(=O)(=O)c2cc(Br)c(O)c3ncccc23)cc1,–,–,–,5.90,< 5.00,–
O=S(=O)(c1ccc(O)c2ncccc12)C1CCCC1,–,173 ng/mL,–,8.20,6.30,Fu [2]: 0.5; F (Rattus norvegicus [10]): 24%; half-life [11]: 0.18 h; Drug uptake [14]: Bld; Vdss (Rattus norvegicus [15]): 1.8 L/kg
O=S(=O)(c1ccc(F)cc1)c1cc(Cl)c(O)c2ncccc12,4 µL/min/1e6 cells,16600 ng/mL,5660 ng/g,6.70,< 5.00,Fu [2]: 0.5; F (Rattus norvegicus [10]): 23%; half-life [11]: 8.9 h; Vdss (Rattus norvegicus [15]): 0.23 L/kg; efflux ratio [19]: 0.8
Cc1ccc(-c2ccc(O)c3ncccc23)cc1,–,–,–,6.60,–,–
Oc1cccc2cccnc12 [OXYQUINOLINE],–,–,–,5.80,–,pIC50 [20]: 5.50
Cc1ccc(S(=O)(=O)c2cc(F)c(O)c3ncccc23)cc1,36 µL/min/1e6 cells,1740 ng/mL,518 ng/g,8.20,6.30,F (Rattus norvegicus [10]): 34%; half-life [11]: 0.26 h; Vdss (Rattus norvegicus [15]): 1.2 L/kg
Cc1ccc(C(=O)c2ccc(O)c3ncccc23)cc1,–,–,–,5.40,–,–
CCS(=O)(=O)c1ccc(O)c2ncccc12,39 µL/min/1e6 cells,250 ng/mL,11 ng/g,7.30,5.80,–
O=S(=O)(O)c1ccc(O)c2ncccc12,–,–,–,–,–,pIC50 [20]: 5.20
Cc1ccc(S(=O)(=O)c2ccc(O)c3ncccc23)cc1,–,–,–,7.70,6.30,pIC50 [20]: 7.70
